# This is a sample that favours compounds with a hit; in the whole collection about 1.7% have one here.
# TPT1 inhibitor – C. albicans TPT1 enzyme inhibition; recombinant caTPT1, FP RNA substrate dephosphorylation; inhibition, % at 5 µM; hit rate 0.81% among 300,000; AID 1962;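 active = inhibition above the mean of all tested compounds plus 3 SD, set per screening campaign, cut at about 24% in these data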;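 also: plate controls were DMSO alone for no effect and ferristatin control at 100 nM for full effect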
# HNF4A DNA FP – change in binding of human HNF4 alpha to DNA | activity change, % at 10 µM | AID 1224865 | P41235 | hit rate 0.3% among 360,000 | HNF4a-FITC DNA binding, fluorescence polarization, 1 h; in the data active = activity change above about 30%, passing the limit was not always enough
# CSN inh – blocks human CSN-mediated cullin deneddylation; Q92905; Purified CSN, SCF-Nedd8-OG deneddylation, fluorescence polarization; inhibition, % at 12.5 µM; hit rate 0.38% among 360,000; AID 651999;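 active = pattern-corrected inhibition above about 35%, with an unprinted fluorescence ratio check between 0.5 and 1.5, limit read from the data, passing the limit was not always enough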;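 also: 0% = enzyme with substrate and 100% = substrate without enzyme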
#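 Material: human Csn5 produced in HEK293T cells; Input: enzyme 0.24 nM; Reagent: SCFSkp2-Nedd8OG substrate at 10 nM final; Dosing: 12.5 µM compound; Incubation: 90 min reaction at room temperature; Detection: fluorescence polarization of the substrate; Evaluation: % inhibition of substrate cleavage by Csn5; Control set: substrate-only high control, full reaction low control.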
# IDE cell activ – boosts human insulin-degrading enzyme activity in HEK cells; FAbeta-B cleavage, fluorescence polarization; 0% vehicle, 100% cell-free pure enzyme wells; activation, % at 5.96 µM; hit rate 0.073% among 340,000; AID 493087;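 active = activation above the mean of all tested compounds plus 3 SD, set per screening campaign, cut at about 17% in these data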
# Rpn11 inh – blocks the human proteasome subunit Rpn11; human 26S proteasome, Ub4-pepOG fluorescence polarization; 20S core pre-blocked with epoxomicin; inhibition, % at 20 µM; O00487; AID 588493; hit rate 0.59% among 360,000;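 active = inhibition at 20 µM, scaled to each plate's controls, above about 33%, limit read from the data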
# IDE inh – inhibitors of human insulin-degrading enzyme in cells; P14735; HEK cells, FAbetaB cleavage, fluorescence polarization; inhibition, % at 5.59 µM; hit rate 0.41% among 320,000;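 active = percent inhibition above the average of all tested compounds plus 3 SD, set per screening campaign, cut at about 16% in these data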;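 also: IDE supplied by intact live HEK cells; FP after avidin binding of uncleaved biotin substrate so inhibition keeps polarization high; 0% = DMSO wells and 100% = 60 µM reference IDE inhibitor Ii1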
# TPT1 inh confirm – TPT1 (C. albicans) inhibition, confirmation | AID 2149 | inhibition, % at 5 µM | hit rate 74% among 2,400 | shares compounds with TPT1 inhibitor | recombinant caTPT1, fluorescence polarization, RNase T1 coupled;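 active = inhibition above the primary screen limit, the mean inhibition of all tested compounds plus 3 SD, cut at about 25% in these data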
# RNase T1 inh – counter-screen for TPT1 inhibitors: inhibitors of Aspergillus oryzae RNase T1 | shares compounds with TPT1 inhibitor | RNase T1 cleavage, fluorescence polarization, 1536-well | inhibition, % at 5 µM | hit rate 83% among 2,400;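 active = inhibition above the solvent-only control well mean plus 3 SD, limit set per screening run, cut at about 23% in these data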;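 also: plate controls were DMSO wells with enzyme for no effect and wells without RNase T1 for full effect; inhibitors block cleavage so intact labeled substrate keeps polarization high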
# IDE cell inh cf – cellular human IDE inhibition, confirmation; shares compounds with IDE inh; inhibition, % at 5.59 µM; HEK cells, FAbetaB cleavage, fluorescence polarization; hit rate 51% among 1,200;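 active = mean inhibition across triplicate wells above the cutoff set by the earlier primary insulin-degrading enzyme screen, cut at about 16% in these data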;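 also: 0% = DMSO wells and 100% = 60 µM reference IDE inhibitor Ii1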
# HEK293 tox – HEK cell cytotoxicity, counter-screen for IDE inhibitors. shares compounds with IDE inh. HEK293 cytotoxicity, ATP luminescence. inhibition, % at 5.59 µM. hit rate 28% among 1,200. AID 449730; in the data active = inhibition above about 22%;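 also: 0% = vehicle wells and 100% = reference cytotoxic drug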
# Rpn11 inh conf – Rpn11 inhibition confirmation, single concentration; purified human 26S proteasome, Ub4-pepOG fluorescence polarization; proteasome pretreated with epoxomicin; hit rate 29% among 1,900; shares compounds with Rpn11 inh; inhibition, % at 20 µM
# MMP-2 counter – counter-screen for RPN11 inhibitors: inhibition of human MMP-2. inhibition, % at 20 µM. hit rate 4% among 1,900. recombinant MMP-2, FRET peptide cleavage fluorescence. shares compounds with Rpn11 inh;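 also: human MMP-2 activated beforehand with APMA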
# Thrombin inh – counter-screen for RPN11 inhibitors: inhibition of bovine thrombin | hit rate 13% among 1,900 | AID 602333 | shares compounds with Rpn11 inh | inhibition, % at 20 µM | bovine thrombin cleavage of Ub4-pepOG, fluorescence polarization;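 active = mean inhibition at least 40% at 20 µM, or signal 3 deviations below plate average, so some actives read negative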;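 also: plate controls were thrombin with DMSO for no effect and buffer wells lacking thrombin for full effect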
# Target sequence (P00735 whole entry, looked up): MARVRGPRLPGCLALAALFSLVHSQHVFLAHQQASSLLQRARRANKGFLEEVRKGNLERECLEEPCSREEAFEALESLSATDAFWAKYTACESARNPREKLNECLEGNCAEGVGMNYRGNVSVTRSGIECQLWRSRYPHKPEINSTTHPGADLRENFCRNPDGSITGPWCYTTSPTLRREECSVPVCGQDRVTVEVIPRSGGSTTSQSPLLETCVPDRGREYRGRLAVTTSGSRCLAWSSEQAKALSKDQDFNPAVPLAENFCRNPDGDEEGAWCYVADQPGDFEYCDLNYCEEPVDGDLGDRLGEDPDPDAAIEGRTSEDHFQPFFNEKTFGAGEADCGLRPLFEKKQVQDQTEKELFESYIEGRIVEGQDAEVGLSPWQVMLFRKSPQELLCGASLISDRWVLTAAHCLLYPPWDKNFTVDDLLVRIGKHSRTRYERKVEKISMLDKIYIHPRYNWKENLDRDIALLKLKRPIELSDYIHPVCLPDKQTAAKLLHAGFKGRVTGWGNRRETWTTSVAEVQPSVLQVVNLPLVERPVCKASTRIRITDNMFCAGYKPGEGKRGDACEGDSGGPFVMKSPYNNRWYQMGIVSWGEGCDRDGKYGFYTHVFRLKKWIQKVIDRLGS
# * marks the source's active call; other numbers are inactive results; i = inactive; · = no result given; + = active, no number. Rule as the data show it, unless noted: active = inhibition above about 40%; inactive = the rest.
SMILES,TPT1 inhibitor,HNF4A DNA FP,CSN inh,IDE cell activ,Rpn11 inh,IDE inh,TPT1 inh confirm,RNase T1 inh,Rpn11 inh conf,MMP-2 counter,Thrombin inh,others
CCc1nnc(NC(=O)c2sc3nc4cc(C)ccc4cc3c2N)s1,26.9*,32.2,3.9,-21.4,71.1*,5.8,28.5*,41.1*,25.9,-8.9,-70.0,
Cc1ccccc1N=C1NC(=O)/C(=C/c2cccn2C)S1,37.9*,22.0,5.2,-7.0,54.5*,12.9,28.5*,38.8*,39.5,4.9,43.9*,
CCCCC1(C)OC(=O)C(=Cc2ccc(N(CC)CC)cc2)C(=O)O1 (stereo not given),92.5*,7.4,26.8,4.4,55.2*,5.3,167.1*,154.7*,92.1*,-28.9,89.6*,
CCN(CC(=O)Nc1ccc(NC(C)=O)cc1)C(=O)CCCc1nc2ccccc2c(=O)[nH]1,1.9,-1.0,-0.9,4.4,0.1,2.6,·,·,·,·,·,
NS(=O)(=O)c1ccc(Nc2ccc([N+](=O)[O-])c3nonc23)cc1,38.3*,29.7,17.2,-5.2,56.2*,5.2,47.7*,61.9*,44.5*,-70.7,33.7,
COc1cccc(NC2=Nc3cccc4cccc2c34)c1,24.8*,18.7,5.4,7.7,45.2*,-10.5,34.9*,44.4*,44.3*,-25.8,20.9,
COc1ccccc1NS(=O)(=O)c1cc([N+](=O)[O-])ccc1N/N=C/c1c[nH]c2ccccc12,128.9*,71.7*,21.5,-0.2,46.7*,2.1,106.2*,107.0*,18.9,-36.8,9.0,
COc1ccc(S(=O)(=O)N(C)C[C@H]2Oc3c(cccc3N(C)C)C(=O)N([C@H](C)CO)C[C@@H]2C)cc1,·,-2.8,-2.9,-0.5,-3.6,-5.1,·,·,·,·,·,
COc1ccc2o/c(=N/NC(=O)c3cccs3)c(C(N)=O)cc2c1,51.6*,14.7,17.9,-4.2,44.4*,6.0,67.6*,78.7*,70.2*,-28.4,43.1*,
COc1ccc(C(=O)N/N=C/c2ccc(OC(=O)c3cccs3)cc2)cc1,-3.0,-0.5,5.7,-0.3,-3.6,-1.1,·,·,·,·,·,
Oc1ccc(/C=N/Nc2ccnc3cc(Cl)ccc23)c(O)c1O,32.9*,5.9,13.7,0.9,41.0*,4.5,13.7,20.3,10.1,9.7,2.6,
O=[N+]([O-])c1cccc(N=Cc2sc3ccccc3c2O)c1,3.1,·,·,·,·,2.5,·,·,·,·,·,
COc1ccc2[nH]cc(CCNC(=O)Cc3c(F)cccc3Cl)c2c1,1.8,2.0,7.2,5.1,-2.0,4.1,·,·,·,·,·,
CNC(=O)c1sc(N2N=C3/C(=C/c4ccccc4)CCCC3C2c2ccccc2)nc1C (stereo not given),28.0*,18.3,15.0,-2.8,44.1*,6.9,44.0*,52.5*,22.0,7.7,-0.3,

# Compound activity as filed in PubChem.
